An excerpt weighted towards active compounds, which were near 1.4% of everything screened.
PMI act hi M6P: PMI (human) activation, high substrate. coupled PMI enzyme assay, resazurin fluorescence, 20 min; stronger effect = higher value; 1 = untreated enzyme, 0 = substrate-free blank. activation factor at 20 µM. 0.34% of 190,000 active. AID 1216;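 active means activation factor of 2 or more at 20 µM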
Target sequence (P34949 whole entry, looked up): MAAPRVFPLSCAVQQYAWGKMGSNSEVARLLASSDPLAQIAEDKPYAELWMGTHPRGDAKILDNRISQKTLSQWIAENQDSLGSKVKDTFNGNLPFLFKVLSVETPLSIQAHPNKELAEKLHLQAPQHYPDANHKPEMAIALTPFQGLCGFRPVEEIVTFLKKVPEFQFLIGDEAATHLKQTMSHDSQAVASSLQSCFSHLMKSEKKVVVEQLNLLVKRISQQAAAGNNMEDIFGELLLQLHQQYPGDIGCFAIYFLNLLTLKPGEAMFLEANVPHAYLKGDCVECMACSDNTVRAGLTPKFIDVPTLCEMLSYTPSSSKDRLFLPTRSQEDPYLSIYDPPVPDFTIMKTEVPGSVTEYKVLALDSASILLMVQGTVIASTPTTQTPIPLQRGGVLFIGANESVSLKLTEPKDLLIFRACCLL
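Test system: human phosphomannose isomerase with PGI, G6PDH, diaphorase coupling enzymes; Amount: PMI at 15 ng/mL final; Reagent: Mannose-6-phosphate 1.0 mM (near-saturating) plus 0.22 mM NADP+; Timing: 20 min, room temperature; Technique: resorufin fluorescence at Ex 544/Em 590 nm; Dosing: 20 µM single dose.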
PMI activator: activators of human phosphomannose isomerase; 0.005% of 190,000 active; P34949; activation factor at 20 µM; purified human PMI, coupled resazurin fluorescence, 20 min; stronger effect = higher value; 1 = vehicle control, 0 substrate-free wells;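 active means activation factor of 2 or more at 20 µM, relative to plate controls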
Avidin fluor: avidin bead compound fluorescence profile; Avidin beads, compound fluorescence 488/530 nm, flow cytometry; stronger effect = higher value; fluorescence (KMESF) at 10 µM; 0.38% of 220,000 active; AID 1775; in the data active means fluorescence above about 47
Diaphorase act: activates diaphorase or chemically reduces, flagging diaphorase assay artifacts | 0.005% of 190,000 active | activation factor at 20 µM | AID 1229 | Diaphorase/resazurin coupled assay, resorufin fluorescence, 16 min; stronger effect = higher value; 1 = vehicle wells, 0 = NADH-free wells;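 active means diaphorase activity raised at least twofold by the compound at 20 µM; inactive means activation factor below 2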
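Material: bacterial diaphorase enzyme (C. kluyveri); amount: enzyme 0.07 U/mL final; reagent: NADH substrate 0.114 mM plus resazurin dye 0.1 mM, final; doses: single compound dose of 20 µM, 1% DMSO final; timing: 16 min enzyme reaction, ambient temperature; measured by: fluorescence of resorufin, 544 nm excitation, 590 nm emission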
GSH fluor: GSH bead compound fluorescence profile | GSH beads flow cytometry, compound fluorescence 488/530 nm; stronger effect = higher value | fluorescence (KMESF) at 10 µM | 0.25% of 190,000 active | AID 1776; in the data active means fluorescence above about 89;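 further: glutathione beads carrying GST-tagged Bcl family fusion proteins plus one bare bead set; values are compound well signal with DMSO vehicle wells as background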
p47phox inh: p47phox (human) inhibition | P14598 | p47phox/p22phox peptide binding, fluorescence polarization, 2 h | inhibition, % at 24.7 µM | 0.53% of 220,000 active;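 active means inhibition above about 30%, limit read from the data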;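 further: 0% = p47phox with labelled peptide and 100% = labelled peptide alone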
Starred values were filed as active, the others as inactive; x = not tested or not shown.

SMILES	PMI act hi M6P	PMI activator	Avidin fluor	Diaphorase act	GSH fluor	p47phox inh
O=C(Cn1nc(-c2ccccc2)ccc1=O)NCCN1CCN(c2cccc(Cl)c2)CC1	1	1	5	0.9	46	-1
CC(C)(C)Nc1cccccc1=O	0.5	0.8	66*	0.7	38	-4
CC(=O)c1ccc(NC(=O)C2CC(c3ccc(F)cc3)=NO2)cc1 (centres undefined)	1	1	17	1	17	6
Cc1ccc(C)c(N/N=C2\CCCNC2=O)c1	2.5*	1.8	15	0.8	3	-10
COc1cc(C2Nc3ccccc3NC3=C2C(=O)CC(c2ccc(OC)c(OC)c2)C3)ccc1O (centres undefined)	x	x	10	x	x	6
O=C1O/C(=C\C(=O)N2CCOCC2)c2ccccc21	0.9	1	14	0.9	60	-1
O=C(Cn1cncc1-c1ccc([N+](=O)[O-])cc1)Nc1cccc2ccccc12	0.7	1	16	1	11	38*
COc1c2ccoc2nc2c(OC)c(OCC(OC(C)=O)C(C)(C)O)ccc12 (centres undefined)	1	1	6	0.9	24	161*
CCN(C(=O)c1cnc(NC(C)C)cc1C(F)(F)F)c1ccc(Cl)cc1Cl	x	x	6	x	x	-9
COc1c2ccoc2nc2c(OC)c(OCC(O)C(C)(C)O)ccc12 (centres undefined)	1	0.9	8	0.9	17	-3
COc1ccc(NC(=S)N2CCN(CCN3C(=O)c4cccc5cccc(c45)C3=O)CC2)cc1	1	1	10	1.1	14	-2
Cc1nn(C(C)C(=O)N2CCN(c3ccccn3)CC2)c(=O)c2cc3occc3n12 (centres undefined)	1	1	47*	0.9	18	-6
O=C1Nc2ccc(F)cc2C12Nc1ccccc1-c1nnc(SCc3ccccc3Cl)nc1O2 (centres undefined)	0.6	0.8	12	0.8	13	39*
O=C(c1ccccc1Sc1ccc([N+](=O)[O-])cc1Cl)N1CCOCC1	2.1*	1.7	12	0.9	13	-8
Cc1n[nH]c(=S)n1-c1ccc(Cl)cc1	1	0.9	17	1	24	-7
Cc1ccc(-n2cccn2)cc1	1	1	15	1	28	-2
CCOC(=O)N1CCN(C(=O)CCC(=O)N2CCOc3ccc(C)cc32)CC1	1	1	9	1.1	33	x
Cc1cccc2sc(NC(=O)c3ccc(Cl)s3)nc12	1	1	7	0.9	21	-15
COc1ccc(-c2csc3nc(C(C)(C)C)oc(=O)c23)cc1OC	1	1	11	0.8	23	3
COc1ccc2c(C)cc(SCC(=O)Nc3nsc(-c4ccc(C)cc4)n3)nc2c1	0.9	0.9	7	0.8	15	-3
CC1CCCC(NC(=O)COC(=O)c2ccccc2NC(=O)c2ccco2)C1C (centres undefined)	0.9	0.9	11	0.8	68	-26
CCc1nnc(SCc2ccc(C(=O)OC)o2)n1N	1.1	1.1	7	1	258*	1
COc1ccccc1N1CCN(C(=O)CSc2nc(N)cc(=O)[nH]2)CC1	1	0.9	201*	0.9	12	-9
COc1cc(SC)ccc1C(=O)NCc1ccccc1	0.9	0.9	7	1	15	77*
O=C1C(c2c(O)[nH]c3ccccc23)=Nc2ccccc21	1	1	6	0.9	68	93*
SMILES	PMI act hi M6P	PMI activator	Avidin fluor	Diaphorase act	GSH fluor	p47phox inh
COc1ccc2cc3cc(C(=O)Nc4ccc5c(c4)OCCO5)oc3nc2c1	0.9	0.9	12	0.9	27	32*
CCc1nc(SCC(=O)Nc2ccc3c(c2)OCCO3)c2oc3ccccc3c2n1	0.7	0.8	10	0.8	9	39*
CCCNC(=O)c1cccc(COc2ccccc2OC)c1	1	1	6	1	21	2
Cc1cc(NC(=O)CSc2nnc(-c3ccccc3)c(-c3ccccc3)n2)no1	1	1	14	0.9	16	-2
O=c1oc2cc(OCc3ccc(C(F)(F)F)cc3)ccc2cc1-c1ccccn1	1	1.1	16	1	30	-5
CCC(Sc1nc2n[nH]c(C)c2c(=N)n1-c1cc(Cl)ccc1C)C(=O)N1CCOCC1 (centres undefined)	1	1	4	1	40	-4
CCOC(=O)N1CCc2c(sc3nc4n(c(=O)c23)N=C(c2ccc(OC)cc2)CS4)C1	x	x	7	x	x	38*
Cc1ccc(O)c(C(=O)c2cnn(C(=O)COc3ccccc3C#N)c2)c1	x	x	9	x	x	32*
Cn1c(-n2c(CCCN3C(=O)c4ccccc4C3=O)nc3ccccc3c2=O)nc2ccccc21	1.1	1.1	42	0.8	255*	-11
O=C(CN1CCN(C(=O)c2ccco2)CC1)Nc1ccc2c(c1)OCCO2	0.9	0.9	223*	0.8	36	-2
CC(C)NC(=O)NC(=O)COC(=O)c1ccccc1F	0.9	0.9	18	0.9	11	-11
COc1ccc(OC)c(NC(=O)C2CCC(CNc3c(N4CCC(C)CC4)c(=O)c3=O)CC2)c1 (centres undefined)	0.8	1	4	0.9	15	11
COc1ccc2c(C)cc(C)nc2n1	x	x	9	x	x	-9
CCN1CCN(CCNC(=O)c2ccc(/C=C3\Sc4ccccc4N(Cc4ccccc4F)C3=O)cc2)CC1	1.1	0.8	24	1.6	15	86*
CCCOc1ccc(NC(N)=O)cc1OCCC	1	1	9	0.9	15	31*
CCCn1c(N)c(C(=O)CSc2nnc(C)n2Cc2ccccc2)c(=O)n(C)c1=O	1	1	10	0.9	51	5
Cc1cc2nnc(SCC(=O)N3C(C)CCCC3C)n2c(N)n1 (centres undefined)	0.9	0.8	6	0.9	65	54*
C/C(=N\Nc1ccc(Cl)c(C(=O)O)c1)c1ccc2c(c1)OCO2	2.8*	1.9	8	1.1	14	-4
Cc1c(NC(=O)CSc2n[nH]c(=O)n2-c2ccccc2)c(=O)n(-c2ccccc2)n1C	1.1	1.2	9	1	17	5
Cc1cc(NC(=O)CSc2nnc3c4c(C)c(C)sc4ncn23)no1	0.9	0.9	111*	0.8	29	-17
COc1cccc2sc(NC(=O)c3ccc(Br)s3)nc12	0.9	0.9	7	0.9	265*	-24
CCc1nc2ccccc2n1Cc1ccccc1OC	1.1	1.1	35	1.1	13	-8
COc1ccc(Br)cc1/C=N/Nc1cccc(C(=O)O)c1	1.8	1.4	78*	0.8	12	-15
